Data on 30 compounds can be found in ChEMBL document CHEMBL1156894, “Potent oxadiazole CGRP receptor antagonists for the potential treatment of migraine” (Bioorg Med Chem Lett, 2010).

≈ marks a conversion by molar mass, not a printed value.

Series [1] concerns the target T1, Calcitonin gene-related peptide type 1 receptor (Homo sapiens, UniProt O60894+Q16602). Briefly: Antagonist activity at human recombinant CGRP receptor expressed in HEK293 cells assessed as inhibition of CGRP-stimulated increase of intracellular cAMP level in absence of human serum albumin. In kind it is functional, cell-based. The gist of the method: (§1)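 HEK 293 cells expressing human recombinant CGRP receptor; antagonism of CGRP-stimulated rise in intracellular cAMP measured, run with or without HSA; functional pKi (fpKi) derived. Values are means of two experiments unless otherwise footnoted.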
On the technique in general: cAMP levels reflect the balance of adenylyl cyclase and phosphodiesterase activity.

Series [2] can be described thus: Blood clearance in rat. Format: ADME, organism-based.
A short description of series [3]: Permeability across artificial membrane. Format: ADME. The conditions noted are these: PAMPA; read-out: permeability. Summed up:
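In vitro artificial membrane permeability assay (PAMPA).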

The target of series [4] is T1, Calcitonin gene-related peptide type 1 receptor. As to the kind of experiment: Antagonist activity at human recombinant CGRP receptor expressed in HEK293 cells assessed as inhibition of CGRP-stimulated increase of intracellular cAMP level in presence of human serum albumin. Format: functional, cell-based. The gist of the method:
as §1

Series [5] can be described thus: Aqueous solubility in fasted-state simulated intestinal fluid after 1 hr. Format: physicochemical. Summed up: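 Compound amount dissolved in fasted-state simulated intestinal fluid, read at the 1 h time point.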
Series [6] is described as follows: Clearance in rat at 1 mg/kg, iv. In kind it is ADME, organism-based. The arrangement: dose 1 mg/kg, route intravenous. The note with it: in vivo. Summed up: (§2)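 Intravenous dose of 1 mg/kg in rat; clearance and half-life derived from the blood profile.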
Series [7] deals with Rattus norvegicus. As to the kind of experiment: Dose normalized AUC in rat at 10 mg/kg, po in 5% N-Methyl-2-pyrrolidone, 80% Poly(ethylene glycol400 diluted to volume with 20% vitamin E TPGS in water. Format: ADME, organism-based. The arrangement: dose 10 mg/kg, route oral. The conditions noted are these: in vivo. Summed up:
(§3)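 Rats given 10 mg/kg orally, formulated at 2 mg/mL in 5% NMP, 80% PEG400 made up to volume with 20% Vitamin E TPGS in water. Blood concentration-time profile followed over about 5 h per rat, giving Cmax, Tmax and dose-normalised AUC.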

Series [8] in a line: Half life in rat at 1 mg/kg, iv. Format: ADME, organism-based. Also on record: dose 1 mg/kg, route intravenous. The note with it: in vivo. Summed up:
as §2

Series [9] can be described thus: Bioavailability in rat at 10 mg/kg, po in 5% N-Methyl-2-pyrrolidone, 80% Poly(ethylene glycol400 diluted to volume with 20% vitamin E TPGS in water. In kind it is ADME, organism-based. The note with it: in vivo.
The subject of series [10] is Rattus norvegicus. As to the kind of experiment: Liver blood flow in rat at 1 mg/kg, iv. The conditions noted are these: in vivo. Format: ADME, organism-based. The arrangement: dose 1 mg/kg, route intravenous.
Series [11] in a line: Cmax in rat at 10 mg/kg, po in 5% N-Methyl-2-pyrrolidone, 80% Poly(ethylene glycol400 diluted to volume with 20% vitamin E TPGS in water. Format: ADME, organism-based. Also on record: dose 10 mg/kg, route oral. The note with it: in vivo. Summed up:
as §3

Series [12] in a line: Tmax in rat at 10 mg/kg, po in 5% N-Methyl-2-pyrrolidone, 80% Poly(ethylene glycol400 diluted to volume with 20% vitamin E TPGS in water. In kind it is ADME, organism-based. The conditions noted are these: in vivo. Also on record: dose 10 mg/kg, route oral. The gist of the method:
as §3

The nature of series [13]: Cmax in rat at 10 mg/kg, po in 1% methylcellulose. The arrangement: dose 10 mg/kg, route oral. The conditions noted are these: in vivo. In kind it is ADME, organism-based. Summed up:
(§4)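 Oral dosing to rats at 10 mg/kg as a 2 mg/mL suspension in 1% (w/v) aqueous methylcellulose. Blood concentrations followed over about 6 h, giving Cmax, Tmax and dose-normalised AUC.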

Series [14] is described as follows: Bioavailability in rat at 10 mg/kg, po in 1% methylcellulose. In kind it is ADME, organism-based. The conditions noted are these: in vivo.
Series [15] is described as follows: Tmax in rat at 10 mg/kg, po in 1% methylcellulose. In kind it is ADME, organism-based. The arrangement: dose 10 mg/kg, route oral. The note with it: in vivo. Summed up:
as §4

Series [16] has as its system Rattus norvegicus. As to the kind of experiment: Dose normalized in rat at 10 mg/kg, po in 1% methylcellulose. Format: ADME, organism-based. Also on record: dose 10 mg/kg, route oral. The note with it: in vivo. Summed up:
as §4

T1 sequence (Q16602 whole entry, one chain of several): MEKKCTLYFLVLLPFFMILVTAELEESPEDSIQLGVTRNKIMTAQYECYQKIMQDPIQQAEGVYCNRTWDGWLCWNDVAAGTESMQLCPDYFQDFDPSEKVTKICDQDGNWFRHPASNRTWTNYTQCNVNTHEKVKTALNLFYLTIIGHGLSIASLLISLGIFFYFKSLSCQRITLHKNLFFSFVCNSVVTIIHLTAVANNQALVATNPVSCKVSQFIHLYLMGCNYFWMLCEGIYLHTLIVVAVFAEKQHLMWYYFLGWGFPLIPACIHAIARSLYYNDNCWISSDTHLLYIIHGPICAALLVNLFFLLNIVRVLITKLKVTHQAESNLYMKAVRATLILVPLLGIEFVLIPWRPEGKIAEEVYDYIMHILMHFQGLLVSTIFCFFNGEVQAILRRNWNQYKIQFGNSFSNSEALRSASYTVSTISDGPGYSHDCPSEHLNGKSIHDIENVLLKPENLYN

By Ki is commonly meant a measure of affinity in units of concentration, obtained from inhibition or displacement. With `O=C(Cc1nnc(-c2cc(F)cc(Cl)c2)o1)N1CCC(n2c(=O)[nH]c3ncccc32)CC1`, the Ki in series [1] is 25.1 nM.

On to `O=C(Cc1nnc(-c2c(Cl)cccc2Cl)o1)N1CCC(n2c(=O)[nH]c3ncccc32)CC1`, for which, in series [1], the Ki is 794 nM.

A word on the clearance: it is a measure of how efficiently the substance is removed, as volume per time. Low readings indicate a low capacity for elimination, high ones a high capacity for elimination. A word on the solubility: it is the concentration that dissolves in the medium under given conditions. For the compound `O=C(Cc1nnc(-c2cc(Cl)cc(N3CCOCC3)c2)o1)N1CCC(n2c(=O)[nH]c3ncccc32)CC1`, the clearance in series [2] amounted to 70 mL/min/kg. Moreover, the Papp in series [3] was 12 ×10⁻⁶ cm/s. Also, the Ki in series [1] is 6.31 nM; in series [4] it was 126 nM. In addition, in series [5], the solubility at 1 h was 40 µg/mL (≈ 76.3 µM).

For the compound `O=C(Cc1nnc(-c2ccccc2Cl)o1)N1CCC(n2c(=O)[nH]c3ncccc32)CC1`, the Ki in series [1] was 501 nM.

As for `O=C(Cc1nnc(-c2ccc(Cl)cc2)o1)N1CCC(n2c(=O)[nH]c3ncccc32)CC1`, in [1], the Ki was 1000 nM.

Consider `O=C(Cc1nnc(-c2cc(Cl)ccc2Cl)o1)N1CCC(n2c(=O)[nH]c3ncccc32)CC1`, for which the Ki in series [1] was 126 nM.

Regarding `COc1cc(OC)cc(-c2nnc(CC(=O)N3CCC(n4c(=O)[nH]c5ncccc54)CC3)o2)c1`, the Ki in [1] is 50.1 nM.

In turn, `O=C(Cc1nnc(-c2cc(Cl)cc(C3CCN(CC(F)F)CC3)c2)o1)N1CCC(n2c(=O)[nH]c3ncccc32)CC1` gave a clearance in [2] of 67 mL/min/kg. The Papp in series [3] is 20 ×10⁻⁶ cm/s. Moreover, the inhibition constant (Ki) in [1] was 3.98 nM; in [4], 79.4 nM. Also, the solubility at 1 h in series [5] was 10 µg/mL (≈ 17.1 µM).

The compound `CN1CCN(c2cc(Cl)cc(-c3nnc(CC(=O)N4CCC(n5c(=O)[nH]c6ncccc65)CC4)o3)c2)CC1` returned a clearance in [2] of 72 mL/min/kg. Also, in series [3], the Papp was less than 0.3 ×10⁻⁶ cm/s. The Ki in series [1] is 5.01 nM; in series [4], 25.1 nM. The compound also yielded a solubility at 1 h in series [5] of 210 µg/mL (≈ 391 µM).

Take `CN(C)CCOc1cc(Cl)cc(-c2nnc(CC(=O)N3CCC(n4c(=O)[nH]c5ncccc54)CC3)o2)c1`: the Papp in series [3] came to 1.2 ×10⁻⁶ cm/s. The Ki was 5.01 nM in series [1] and 50.1 nM in [4]. The same compound showed a solubility at 1 h in series [5] of 330 µg/mL (≈ 627 µM).

Regarding `Cc1ccc(-c2cc(Cl)cc(-c3nnc(CC(=O)N4CCC(n5c(=O)[nH]c6ncccc65)CC4)o3)c2)cn1`, the Papp in [3] amounted to 22 ×10⁻⁶ cm/s. Moreover, the Ki in [1] was 2.51 nM; in series [4], 126 nM. The compound also displayed a solubility at 1 h in [5] of less than 1 µg/mL.

As to `COc1ccc(-c2ccccc2)cc1CC(=O)N1CCC(n2c(=O)[nH]c3ncccc32)CC1`, the Ki in series [1] is 2510 nM.

As to `O=C(Cc1nnc(-c2cc(Cl)cc(Br)c2)o1)N1CCC(n2c(=O)[nH]c3ncccc32)CC1`, the Ki in series [1] was 12.6 nM.

For the compound `O=C(Cc1nnc(-c2cccc(Cl)c2)o1)N1CCC(n2c(=O)[nH]c3ncccc32)CC1`, the Ki in series [1] is 316 nM.

By half-life is commonly meant the time in which the quantity being followed falls by half. A low value points to fast loss. As a reminder, the bioavailability is the share of a dose that reaches the circulation, judged against a reference dose that is usually intravenous. The term Cmax denotes the maximum level reached in the sampled fluid or tissue. What is called Tmax is the time from dosing to the highest level. The compound `O=C(Cc1nnc(-c2cc(Cl)cc(C(F)(F)F)c2)o1)N1CCC(n2c(=O)[nH]c3ncccc32)CC1` displayed a clearance in series [6] of 33 mL/min/kg. The AUC in the series on Rattus norvegicus [7] was found to be 6.3 kg·min/L. For the same compound, in series [8], the half-life is 0.5 h. The bioavailability in [9] is 20%. This compound came in with an LBF in the series on Rattus norvegicus [10] of 40%. In series [11], the concentration peaked (Cmax) at 700 nM. Besides, the Ki in [1] is 3.98 nM. In series [12], the Tmax stood at 1.5 h.

Consider `O=C(Cc1nnc(-c2cc(Cl)cc(Cl)c2)o1)N1CCC(n2c(=O)[nH]c3ncccc32)CC1`, for which the Ki in [1] was 15.8 nM.

Regarding `O=C(Cc1nnc(-c2cc(Cl)cc(-c3ccccc3)c2)o1)N1CCC(n2c(=O)[nH]c3ncccc32)CC1`, the Ki in series [1] is 2.51 nM.

`Cc1ncc(-c2cc(Cl)cc(-c3nnc(CC(=O)N4CCC(n5c(=O)[nH]c6ncccc65)CC4)o3)c2)n1C` returned a clearance in series [2] of 52 mL/min/kg. The Papp in [3] was less than 0.3 ×10⁻⁶ cm/s. Moreover, the Ki in [1] is 1.58 nM; in series [4], 100 nM. In [5], the concentration in solution (solubility at 1 h) was 390 µg/mL (≈ 732 µM).

With `COc1cc(Cl)cc(-c2nnc(CC(=O)N3CCC(n4c(=O)[nH]c5ncccc54)CC3)o2)c1`, the Ki in series [1] is 7.94 nM.

In the case of `O=C(Cc1nnc(-c2ccc(Cl)c(Cl)c2)o1)N1CCC(n2c(=O)[nH]c3ncccc32)CC1`, the Ki in [1] was 251 nM.

Regarding `O=C(Cc1nnc(-c2cc(-c3ccccc3)cc(N3CCOCC3)c2)o1)N1CCC(n2c(=O)[nH]c3ncccc32)CC1`, the Ki in [1] is 200 nM.

On to `O=C(Cc1nnc(-c2cc(F)cc(F)c2)o1)N1CCC(n2c(=O)[nH]c3ncccc32)CC1`, for which the Ki in series [1] was 126 nM.

On to `Cc1cc(-c2nnc(CC(=O)N3CCC(n4c(=O)[nH]c5ncccc54)CC3)o2)cc(N2CCOCC2)c1`, for which the Ki in [1] was 6.31 nM.

With `O=C(Cc1nnc(-c2ccccc2)o1)N1CCC(n2c(=O)[nH]c3ncccc32)CC1`, the Ki in series [1] was 200 nM.

`CCN1CCC(c2cc(Cl)cc(-c3nnc(CC(=O)N4CCC(n5c(=O)[nH]c6ncccc65)CC4)o3)c2)CC1`: the Papp in series [3] was determined as 0.5 ×10⁻⁶ cm/s. For the same compound, the values for the Ki in series [1] and in series [4] were 3.16 nM and 15.8 nM, respectively. Also, the solubility at 1 h in series [5] is 565 µg/mL (≈ 1030 µM).

For the compound `O=C(Cc1nnc(-c2cc(C(F)(F)F)cc(C(F)(F)F)c2)o1)N1CCC(n2c(=O)[nH]c3ncccc32)CC1`, in series [1], the Ki is 25.1 nM.

In the case of `CN(C)CCOc1cc(Cl)cc(-c2nnc(CC(=O)N3CCC(N4CCc5ccccc5NC4=O)CC3)o2)c1`, the clearance in series [6] and in series [2] was 50 mL/min/kg in each case. In series [13], this compound showed a Cmax of 250 nM. In addition, the bioavailability in series [14] was determined as 14%. Further, in series [8], the half-life was 1.9 h. Moreover, the Tmax in series [15] was found to be 3 h. This compound also showed an AUC in the series on Rattus norvegicus [16] of 2.5 kg·min/L. The Papp in series [3] worked out at 18.5 ×10⁻⁶ cm/s. The Ki in series [1] is 12.6 nM; in series [4] it was 15.8 nM. The concentration in solution in series [5] (solubility at 1 h) was 120 µg/mL (≈ 217 µM).

Regarding `O=C(Cc1nnc(-c2cccc(Cl)c2Cl)o1)N1CCC(n2c(=O)[nH]c3ncccc32)CC1`, in series [1], the Ki was 158 nM.

As to `Cc1cc(C)cc(-c2nnc(CC(=O)N3CCC(n4c(=O)[nH]c5ncccc54)CC3)o2)c1`, the Ki in series [1] is 25.1 nM.

Regarding `CN1CCC(c2cc(Cl)cc(-c3nnc(CC(=O)N4CCC(n5c(=O)[nH]c6ncccc65)CC4)o3)c2)CC1`, in series [3], the Papp is 2.2 ×10⁻⁶ cm/s. Further, the Ki in series [1] was 3.98 nM; in series [4], 20 nM. This compound also came in with a solubility at 1 h in [5] of 531 µg/mL (≈ 991 µM).
